Experiments:
Format in all cases: cell-based
Toll-like receptor 7 [1] = molecular target: T1, Toll-like receptor 7 (Mus musculus, UniProt P58681); assay: Agonist activity at TLR7 in mouse RAW264.7 cells assessed as immunostimulatory activity by measuring increase in TNFalpha secretion incubated for 18 hrs by ELISA
T1 sequence (P58681 whole entry): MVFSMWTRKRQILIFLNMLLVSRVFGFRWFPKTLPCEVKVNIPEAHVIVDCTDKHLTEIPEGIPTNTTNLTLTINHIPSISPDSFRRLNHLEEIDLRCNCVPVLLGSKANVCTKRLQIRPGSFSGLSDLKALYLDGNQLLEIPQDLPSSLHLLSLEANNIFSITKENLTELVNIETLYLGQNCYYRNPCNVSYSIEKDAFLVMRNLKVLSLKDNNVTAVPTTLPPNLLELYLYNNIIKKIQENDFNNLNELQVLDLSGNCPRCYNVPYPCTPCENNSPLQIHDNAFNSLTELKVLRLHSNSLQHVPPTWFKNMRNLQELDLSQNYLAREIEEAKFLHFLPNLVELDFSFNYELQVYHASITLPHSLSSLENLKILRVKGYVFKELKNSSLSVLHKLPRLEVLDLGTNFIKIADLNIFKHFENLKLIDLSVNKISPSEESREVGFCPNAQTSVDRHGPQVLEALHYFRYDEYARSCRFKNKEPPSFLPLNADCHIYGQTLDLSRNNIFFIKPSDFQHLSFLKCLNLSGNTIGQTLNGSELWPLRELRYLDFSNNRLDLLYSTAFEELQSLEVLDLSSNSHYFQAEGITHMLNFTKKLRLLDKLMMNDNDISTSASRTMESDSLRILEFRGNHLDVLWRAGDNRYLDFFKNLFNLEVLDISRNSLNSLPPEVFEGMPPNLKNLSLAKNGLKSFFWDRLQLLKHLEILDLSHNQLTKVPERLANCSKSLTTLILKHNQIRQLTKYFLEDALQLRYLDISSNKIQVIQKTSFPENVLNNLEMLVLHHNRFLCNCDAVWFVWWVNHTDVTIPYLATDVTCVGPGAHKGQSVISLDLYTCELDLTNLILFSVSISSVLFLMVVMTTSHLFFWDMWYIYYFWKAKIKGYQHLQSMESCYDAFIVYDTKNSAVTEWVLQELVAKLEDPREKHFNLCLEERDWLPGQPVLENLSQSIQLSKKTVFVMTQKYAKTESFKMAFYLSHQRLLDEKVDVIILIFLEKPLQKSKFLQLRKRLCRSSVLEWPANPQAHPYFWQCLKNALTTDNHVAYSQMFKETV
In short: (§1)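 Murine RAW264.7 macrophages plated at 1×10^4 cells/well, incubated 18 h with serially diluted compound; 0.25% DMSO vehicle. TNF-α in culture supernatant measured by ELISA. EC50 calculated by curve fitting; Emax as % of unconjugated reference ligand. Means ± SD of triplicate, representative of three independent experiments.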

Toll-like receptor 7 [2] = molecular target: T1, Toll-like receptor 7; assay: Agonist activity at TLR7 in mouse BMDC cells assessed as immunostimulatory activity by measuring increase in IL6 secretion incubated for 18 hrs by ELISA
In short: (§2)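 Primary murine bone marrow-derived dendritic cells plated at 1×10^5 cells/well and exposed to serially diluted compound; 0.25% DMSO vehicle. IL-6 in supernatant measured by ELISA. EC50 calculated by curve fitting; Emax expressed as % relative to the unconjugated reference ligand. Means ± SD of triplicate, representative of three independent experiments.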

[3] = molecular target: T2, Toll-like receptor 7 (Mus musculus) (UniProt P58681); assay: Agonist activity at TLR7 in mouse RAW264.7 cells assessed as immunostimulatory activity by measuring increase in TNFalpha secretion incubated for 18 hrs by ELISA relative to 1V209; in short: as §1
T2 sequence (whole entry): T1 sequence (P58681 whole entry)

[4] = molecular target: T2, Toll-like receptor 7 (Mus musculus); assay: Agonist activity at TLR7 in mouse BMDC cells assessed as immunostimulatory activity by measuring increase in IL6 secretion incubated for 18 hrs by ELISA relative to 1V209; in short: as §2
Toll-like receptor 7 [5] = molecular target: T1, Toll-like receptor 7; assay: Agonist activity at TLR7 in mouse RAW264.7 cells assessed as immunostimulatory activity by measuring increase in TNFalpha secretion incubated for 6 hrs in absence of actin polymerization inhibitor cytochalasin D by ELISA
In short: (§3)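 RAW264.7 cells seeded at 1.5×10^4 cells/well, pre-incubated with or without 1 μM cytochalasin D, then exposed 6 h to serially diluted compound. TNF-α and IL-6 in supernatants determined by ELISA. Means ± SD of triplicate, representative of three independent experiments.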

[6] = molecular target: T3, Toll-like receptor 7 (Homo sapiens) (UniProt Q9NYK1); assay: Agonist activity at TLR7 in human PBMC cells assessed as immunostimulatory activity by measuring fold increase in TNFalpha secretion at 10 uM incubated for 18 hrs by ELISA relative to 1V209
T3 sequence (whole entry): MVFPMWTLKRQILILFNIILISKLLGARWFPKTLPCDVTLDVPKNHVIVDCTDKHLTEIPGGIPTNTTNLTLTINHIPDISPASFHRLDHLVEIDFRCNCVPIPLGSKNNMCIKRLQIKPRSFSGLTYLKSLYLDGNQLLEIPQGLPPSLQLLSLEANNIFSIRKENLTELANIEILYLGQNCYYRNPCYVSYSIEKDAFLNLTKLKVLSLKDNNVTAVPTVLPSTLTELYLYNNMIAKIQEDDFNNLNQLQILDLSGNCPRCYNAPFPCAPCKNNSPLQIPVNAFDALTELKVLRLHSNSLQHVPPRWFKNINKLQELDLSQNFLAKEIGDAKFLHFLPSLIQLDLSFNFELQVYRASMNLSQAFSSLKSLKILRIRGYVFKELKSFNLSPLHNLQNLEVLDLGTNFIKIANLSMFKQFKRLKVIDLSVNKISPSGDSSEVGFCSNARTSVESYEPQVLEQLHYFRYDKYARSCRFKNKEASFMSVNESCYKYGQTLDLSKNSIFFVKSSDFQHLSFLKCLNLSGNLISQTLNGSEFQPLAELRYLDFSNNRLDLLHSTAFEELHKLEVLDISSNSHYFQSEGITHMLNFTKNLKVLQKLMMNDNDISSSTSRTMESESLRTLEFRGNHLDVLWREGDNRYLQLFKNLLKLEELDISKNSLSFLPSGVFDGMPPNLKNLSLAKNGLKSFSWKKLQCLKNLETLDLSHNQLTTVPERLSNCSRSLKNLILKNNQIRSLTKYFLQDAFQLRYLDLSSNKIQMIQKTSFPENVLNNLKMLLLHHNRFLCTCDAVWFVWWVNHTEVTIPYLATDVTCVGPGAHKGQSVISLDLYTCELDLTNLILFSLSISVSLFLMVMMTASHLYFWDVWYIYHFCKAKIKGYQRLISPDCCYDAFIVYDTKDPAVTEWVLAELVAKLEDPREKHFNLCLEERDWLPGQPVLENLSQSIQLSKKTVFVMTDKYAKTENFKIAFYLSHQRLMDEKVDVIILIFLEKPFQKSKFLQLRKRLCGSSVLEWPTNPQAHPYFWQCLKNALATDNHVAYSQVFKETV
In short: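 Human PBMC plated at 2×10^5 cells/well, exposed 18 h to 10 μM compound; 0.25% DMSO vehicle control. Cytokine in culture supernatant quantified by ELISA. Means ± SD of triplicate, representative of three independent experiments; one-way ANOVA with Dunnett's multiple comparisons test.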

Toll-like receptor 7 [7] = molecular target: T1, Toll-like receptor 7; assay: Agonist activity at TLR7 in mouse RAW264.7 cells assessed as immunostimulatory activity by measuring increase in TNFalpha secretion preincubated with actin polymerization inhibitor cytochalasin D followed by incubation with compound for 6 hrs by ELISA; in short: as §3

SMILES	EC50 (Toll-like receptor 7 [1]) [µM]	EC50 (Toll-like receptor 7 [2]) [µM]	Emax [3] [%]	Emax [4] [%]	EC50 (Toll-like receptor 7 [5]) [µM]	fold change (FC) [6]	EC50 (Toll-like receptor 7 [7]) [µM]
COCCOc1nc(N)c2nc(O)n(Cc3ccc(C(=O)NC[C@H]4O[C@@H]5O[C@H]6[C@H](O)[C@@H](O)[C@@H](O[C@H]7[C@H](O)[C@@H](O)[C@@H](O[C@H]8[C@H](O)[C@@H](O)[C@@H](O[C@H]9[C@H](O)[C@@H](O)[C@@H](O[C@H]%10[C@H](O)[C@@H](O)[C@@H](O[C@H]%11[C@H](O)[C@@H](O)[C@@H](O[C@H]4[C@H](O)[C@H]5O)O[C@@H]%11CO)O[C@@H]%10CO)O[C@@H]9CO)O[C@@H]8CO)O[C@@H]7CO)O[C@@H]6CO)cc3)c2n1	0.287	0.153	135	127			
COCCOc1nc(N)c2nc(O)n(Cc3ccc(C(=O)NC4O[C@H](CO)[C@H](O)[C@H](O)[C@H]4O)cc3)c2n1 (stereo partly specified)	0.316	0.258	115	118			
COCCOc1nc(N)c2nc(O)n(Cc3ccc(C(=O)N[C@H]4C(O)O[C@H](CO)[C@@H](O)[C@@H]4O)cc3)c2n1 (stereo partly specified)	0.234	0.239	103	139		2	
COCCOc1nc(N)c2nc(O)n(Cc3ccc(C(=O)NC4O[C@H](CO)[C@@H](O)[C@H](O)[C@@H]4O)cc3)c2n1 (stereo partly specified)	0.252	0.303	121	116			
COCCOc1nc(N)c2[nH]c(=O)n(Cc3ccc(C(=O)O)cc3)c2n1	0.252	0.434	100	100	2.15		2.11
COCCOc1nc(N)c2nc(O)n(Cc3ccc(C(=O)N[C@H]4C(O)O[C@H](CO)[C@H](O)[C@@H]4O)cc3)c2n1 (stereo partly specified)	0.153	0.21	83	139			
COCCOc1nc(N)c2nc(O)n(Cc3ccc(C(=O)NC4O[C@H](CO)[C@@H](O)[C@H](O)[C@H]4O)cc3)c2n1 (stereo partly specified)	0.23	0.198	87	118	0.49		0.909

Compounds with a lower EC50 (Toll-like receptor 7 [1]), results first:

EC50 (Toll-like receptor 7 [1]) [µM]	EC50 (Toll-like receptor 7 [2]) [µM]	Emax [3] [%]	Emax [4] [%]	EC50 (Toll-like receptor 7 [5]) [µM]	fold change (FC) [6]	EC50 (Toll-like receptor 7 [7]) [µM]	SMILES
0.136	0.099	157	159	0.277	2	0.585	COCCOc1nc(N)c2nc(O)n(Cc3ccc(C(=O)NC4O[C@H](CO)[C@@H](O[C@H]5O[C@H](CO)[C@@H](O)[C@H](O)[C@H]5O)[C@H](O)[C@H]4O)cc3)c2n1 (stereo partly specified)
0.132	0.108	97	130				COCCOc1nc(N)c2nc(O)n(Cc3ccc(C(=O)NC[C@H]4O[C@@H]5O[C@H]6[C@H](O)[C@@H](O)[C@@H](O[C@H]7[C@H](O)[C@@H](O)[C@@H](O[C@H]8[C@H](O)[C@@H](O)[C@@H](O[C@H]9[C@H](O)[C@@H](O)[C@@H](O[C@H]%10[C@H](O)[C@@H](O)[C@@H](O[C@H]%11[C@H](O)[C@@H](O)[C@@H](O[C@H]%12[C@H](O)[C@@H](O)[C@@H](O[C@H]4[C@H](O)[C@H]5O)O[C@@H]%12CO)O[C@@H]%11CO)O[C@@H]%10CO)O[C@@H]9CO)O[C@@H]8CO)O[C@@H]7CO)O[C@@H]6CO)cc3)c2n1
0.128	0.071	126	127				COCCOc1nc(N)c2nc(O)n(Cc3ccc(C(=O)NC[C@H]4O[C@@H]5O[C@H]6[C@H](O)[C@@H](O)[C@@H](O[C@H]7[C@H](O)[C@@H](O)[C@@H](O[C@H]8[C@H](O)[C@@H](O)[C@@H](O[C@H]9[C@H](O)[C@@H](O)[C@@H](O[C@H]%10[C@H](O)[C@@H](O)[C@@H](O[C@H]4[C@H](O)[C@H]5O)O[C@@H]%10CO)O[C@@H]9CO)O[C@@H]8CO)O[C@@H]7CO)O[C@@H]6CO)cc3)c2n1
0.107	0.056	113	109				COCCOc1nc(N)c2nc(O)n(Cc3ccc(C(=O)N[C@H]4[C@H](O)[C@H]5O[C@H]6[C@H](O)[C@@H](O)[C@@H](O[C@H]7[C@H](O)[C@@H](O)[C@@H](O[C@H]8[C@H](O)[C@@H](O)[C@@H](O[C@H]9[C@H](O)[C@@H](O)[C@@H](O[C@H]%10[C@H](O)[C@@H](O)[C@@H](O[C@H]%11[C@H](O)[C@@H](O)[C@@H](O[C@H]%12[C@H](O)[C@@H](O)[C@@H](O[C@@H]4[C@@H](CO)O5)O[C@@H]%12CO)O[C@@H]%11CO)O[C@@H]%10CO)O[C@@H]9CO)O[C@@H]8CO)O[C@@H]7CO)O[C@@H]6CO)cc3)c2n1
0.08	0.11	177	142				COCCOc1nc(N)c2nc(O)n(Cc3ccc(C(=O)NC4O[C@H](CO)[C@@H](O[C@@H]5O[C@H](CO)[C@H](O)[C@H](O)[C@H]5O)[C@H](O)[C@H]4O)cc3)c2n1 (stereo partly specified)
